Screening results (PubChem BioAssay)
NR1D1 modulator: Rev-erb alpha (human) modulation; P20393; Rev-erbα–FITC-DNA binding, fluorescence polarization, 90 min; activity, % at 10 µM; actives 0.79% (n = 370,000);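 active means activity above about 14%, limit read from the data; passing the limit was not always enough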;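 further: 0% = DMSO wells with 35 nM protein and 100% = DMSO wells with 750 nM protein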
bovine MsrA act: activators of bovine methionine sulfoxide reductase A. activation, % at 10.6 µM. purified bovine MsrA, absorbance read-out. actives 0.3% (n = 360,000); in the data active means activation above about 7.5%;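 further: 0% = vehicle and 100% = reference activator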
ARFGAP1 inh: inhibits rat ARF GTPase activating protein 1. Q62848. Arfgap1-stimulated ARF1 GTP hydrolysis, GDP FP detection. inhibition, % at 16.5 µM. actives 0.26% (n = 360,000). AID 651572;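 active means inhibition above a per-plate limit, mean inhibition of low control wells plus 3 SD, cut at about 25% in these data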;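 further: 0% = DMSO wells with enzyme and 100% = wells lacking Arfgap1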
Target sequence (Q62848 1-136 limits assumed): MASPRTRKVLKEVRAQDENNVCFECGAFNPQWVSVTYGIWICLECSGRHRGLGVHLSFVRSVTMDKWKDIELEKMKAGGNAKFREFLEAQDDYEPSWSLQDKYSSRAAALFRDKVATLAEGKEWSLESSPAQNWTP
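Material – truncated rat Arfgap1 GAP domain · Buffer or medium – HEPES-based buffer, pH 7.5 · Reagent – human ARF1(Δ1-17)-GTP substrate · Dosing – 16.5 µM single point, 1.26% DMSO · Schedule – GTP hydrolysis reaction 2 h at 25 °C · Technique – GDP detection by fluorescence polarization · Benchmarks – No-Arfgap1 wells (100%) versus DMSO full-reaction wells (0%) · Repeats – single replicate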
MsrA inh: bovine MsrA inhibition; inhibition, % at 15.5 µM; actives 0.75% (n = 360,000); purified bovine MsrA, absorbance read-out; in the data active means inhibition above about 4.5%;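 further: 0% = vehicle wells with enzyme and 100% = reference inhibitor wells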
ASAP1 GAP inh: inhibitors of human ASAP1 ArfGAP activity. AID 624377. ASAP1-stimulated ARF1 GTP hydrolysis, GDP FP detection. actives 0.19% (n = 360,000). inhibition, % at 16.5 µM; in the data active means inhibition above about 25%;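 further: 0% = vehicle with enzyme and substrate and 100% = no enzyme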
Target sequence (Q9ULH1 325-724 limits assumed): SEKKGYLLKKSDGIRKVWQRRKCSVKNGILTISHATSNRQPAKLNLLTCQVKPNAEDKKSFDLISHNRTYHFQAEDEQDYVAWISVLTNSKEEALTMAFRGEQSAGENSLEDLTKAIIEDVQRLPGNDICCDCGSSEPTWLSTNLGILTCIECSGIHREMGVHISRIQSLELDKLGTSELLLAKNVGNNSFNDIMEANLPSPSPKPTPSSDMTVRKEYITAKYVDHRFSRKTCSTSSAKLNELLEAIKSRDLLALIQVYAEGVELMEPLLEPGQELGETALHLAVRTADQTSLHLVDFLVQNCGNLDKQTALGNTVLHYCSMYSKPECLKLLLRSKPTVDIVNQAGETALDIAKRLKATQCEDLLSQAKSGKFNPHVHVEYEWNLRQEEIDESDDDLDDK
sPLA2-III inh: Inhibits HGIII-sPLA2 liposome hydrolysis, primary screen | Q9NZ20 | QFRET BODIPY PC-A2 liposome hydrolysis, fluorescence | inhibition, % at 12.2 µM | actives 0.56% (n = 370,000);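 active means inhibition above mean plus 3 SD of compounds lying within the high and low control bounds, cut at about 19% in these data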;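 further: 0% = median of test compound wells and 100% = no enzyme DMSO wells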
hGIII sPLA2 conf: human GIII-sPLA2 inhibition, confirmation. inhibition, % at 12.2 µM. recombinant hGIII-sPLA2, BODIPY PC-A2 QFRET fluorescence. AID 743280. actives 34% (n = 2,000). shares compounds with sPLA2-III inh;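 active means mean inhibition across triplicates above the hit cutoff set in the earlier primary screen, cut at about 19% in these data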;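 further: 0% = enzyme with DMSO and 100% = DMSO wells lacking enzyme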
BODIPY interf: counter-screen for HGIII-sPLA2 inhibitors: 535nm fluorescence interference | inhibition, % at 12.2 µM | BODIPY FL product fluorescence interference, QFRET | actives 8.5% (n = 2,000) | shares compounds with sPLA2-III inh | AID 743282;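 active means average inhibition above the solvent-only control mean plus 3 SD, cut at about 6% in these data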;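 further: 0% = DMSO with substrate plus product and 100% = DMSO with substrate alone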
BODIPY interf DR: interferes with 535nm fluorescence in dose response counter-screen; 240 tested, under 10 active; BODIPY FL product fluorescence interference, cell-free; shares compounds with sPLA2-III inh; IC50, µM;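 active means IC50 at or below 10 µM; inactive means IC50 above 10 µM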
* = called active by the depositor; x = no result shown. An excerpt weighted towards active compounds, which were near 2.7% of everything screened.

SMILES | NR1D1 modulator | bovine MsrA act | ARFGAP1 inh | MsrA inh | ASAP1 GAP inh | sPLA2-III inh | hGIII sPLA2 conf | BODIPY interf | others
CCCn1c(=O)c(C(=O)NNC(=O)c2ccccc2Cl)c(O)c2ccccc21 | 2 | -3 | 13 | 1 | -9 | 21* | 20* | 1
CCCn1c(=NC(=O)CCS(=O)(=O)c2ccccc2)sc2cc(S(N)(=O)=O)ccc21 | 4 | -12 | -11 | 1 | 4 | -2 | x | x
NC1=[N+](Cc2ccccc2)C[C@H]2C(=C3CCCC[C@H]3n3c(=O)n(-c4ccccc4)c(=O)n32)N1 | -6 | x | x | x | x | -1 | x | x
CCOC(=O)c1sc2nc(C)nc(NCc3ccccc3)c2c1C | 4 | -5 | -5 | 0 | 3 | -5 | x | x
O=C(NCCN1CCC(Cc2ccccc2)CC1)C1CCCN(S(=O)(=O)c2ccc(Cl)s2)C1 (stereo not drawn) | 3 | x | x | x | x | -24 | x | x
COc1cccc(NC(=S)NNC(=O)c2ccccc2OC(F)F)c1 | 4 | 7 | 4 | 3 | 8 | 25* | 31* | 6
Cc1ccc(-c2nc3c(C)cc(Br)cn3c2Cc2ccccc2C(F)(F)F)cc1 | 20 | x | -9 | 0 | 5 | -15 | x | x
Cc1cccc2sc(NNC(=O)C3=COCCO3)nc12 | 0 | -11 | 8 | 2 | 9 | 21* | 23* | -7
COC(=O)[C@H](CC(C)C)NC(=O)CC[C@H]1O[C@@H](n2cc(C)c(=O)[nH]c2=O)C[C@@H]1O | -1 | -2 | -7 | -2 | -11 | 5 | x | x
Cc1cc(N(C)C)ccc1N=Nc1ccc2ncccc2c1 | 17 | -1 | -7 | 1 | 4 | 23* | 23* | 2
O=C(NCCN1CCOCC1)/C(=C/c1ccc(Cl)cc1)NC(=O)c1ccccc1 | 1 | -1 | 10 | 0 | 5 | -1 | x | x
CCOC(=O)C1C(=O)CC(C)(O)C(C(=O)OCC)C1c1ccc(OCC)cc1 (stereo not drawn) | 1 | -1 | -7 | 0 | 14 | -4 | x | x
Clc1ccc2c(c1)Nc1ccccc1CC2 | -2 | -6 | 12 | 0 | -1 | 22* | 15 | 8.2*
CCN1CCCCC(NC(C)=O)C1=O (stereo not drawn) | -2 | x | x | x | x | 18 | x | x
CC(C)(C)NC(=S)NCCc1ccccc1 | 8 | -3 | -5 | -1 | 1 | 20* | 24* | -5
N#Cc1cccc(Cn2ccc3ccc(-c4ccc5ccn(Cc6ccccc6)c5c4)cc32)c1 | 15 | x | x | x | x | 13 | x | x
COc1ccccc1-c1cc2c(c3c1ccn3C)C1CCC2C1 (stereo not drawn) | 9 | -7 | 7 | 1 | 8 | 22* | 4 | -3
COc1ccc(C(=O)NNC(=S)NC(=O)C(C)(C)C)cc1 | 7 | -3 | -7 | 0 | 8 | 23* | 19* | -10
COc1cc(C(=O)NNC(=S)NC(=O)c2ccc3c(c2)OCO3)cc(OC)c1OC | 3 | -2 | -4 | 2 | -5 | 24* | 37* | -16 | BODIPY interf DR=>122
O=C(NNc1nc(-c2ccc(Cl)cc2)cs1)c1ccco1 | 0 | -7 | -9 | -1 | -1 | 45* | 38* | 11*
CCOc1cccc(C2NC(=S)NC(C)=C2C(=O)Nc2ccccc2)c1 (stereo not drawn) | 1 | -2 | 6 | 1 | 0 | 24* | 16 | -2
Cc1ccc2nc(-c3ccc(NC(=O)CSCC(=O)O)cc3)sc2c1 | -7 | -6 | -9 | 4 | 2 | -20 | x | x
NC(=O)c1ccc(NC(=O)CSc2nnc(C3CCCCC3)n2N)cc1 | -8 | -5 | 11 | 0 | 0 | -2 | x | x
Cc1c(OCc2nn[nH]n2)ccc2c(-c3ccccc3)cc(=O)oc12 | 1 | -2 | 7 | 2 | -6 | -20 | x | x
C=CCn1c(-c2csc3c2CCC(C)C3)n[nH]c1=S (stereo not drawn) | 7 | -1 | 13 | -1 | -6 | 21* | 20* | 5
SMILES | NR1D1 modulator | bovine MsrA act | ARFGAP1 inh | MsrA inh | ASAP1 GAP inh | sPLA2-III inh | hGIII sPLA2 conf | BODIPY interf | others
COc1cc2[nH]c(C(=O)N3CCc4ccccc4C3)cc2c(OC)c1OC | -4 | -4 | -5 | 0 | -1 | -7 | x | x
O=C1c2ccccc2C(=O)c2c(NCCCN(CCO)CCO)cccc21 | 17 | -4 | -8 | 1 | 5 | 20* | 31* | -7 | BODIPY interf DR=>122
O=C(COc1ccc(Cl)cc1)c1ccc(O)cc1O | -3 | -3 | -1 | 1 | 2 | -16 | x | x
CC1(C)Nc2ccc(O)cc2-c2c1ssc2=S | -7 | -6 | -7 | 0 | 8 | 5 | x | x
Cc1c(NC(=O)C(C)OC(=O)/C=C/c2ccccc2)c(=O)n(-c2ccccc2)n1C (stereo not drawn) | 1 | -2 | -2 | 0 | 14 | 1 | x | x
COc1ccc(N2CCN(C(=O)C(=O)c3c(C)[nH]c4ccccc34)CC2)cc1 | 1 | -2 | 4 | 1 | 0 | -3 | x | x
O=C(/C=C/c1cccs1)NC(=S)NNC(=O)c1ccccc1O | 5 | -7 | -15 | 6.9* | 4 | 42* | 32* | 3 | BODIPY interf DR=>122
COc1cccc(C(C)=NNc2ccc([N+](=O)[O-])cc2[N+](=O)[O-])c1OC | 12 | 0 | 11 | -1 | 9 | 1 | x | x
CCOC(=O)NN1C(=O)c2ccccc2NC1c1ccc(OC)cc1 (stereo not drawn) | 3 | -6 | -4 | 0 | 16 | 21* | 4 | -6
CCOC(=O)c1cc(CC)sc1/N=C/C1=C(O)CC(C)(C)CC1=O | 6 | -2 | 20 | 0 | 4 | 23* | 11 | -2
C=CCOC(=O)C1=C(C)N=c2sc(=C3C(=O)N(CC(=O)O)c4ccccc43)c(=O)n2C1c1ccc(OC)cc1 (stereo not drawn) | -3 | x | x | x | x | 4 | x | x
CCOC1=CC2=C(C(=O)C(Cl)=CC2=O)[C@@H]2CN(S(=O)(=O)c3ccc(C)cc3)[C@@H](c3ccccc3)[C@H]12 | -6 | -16 | 7 | 0 | 13 | 31* | 69* | 11*
COc1cc(OC)c(N(C)S(=O)(=O)c2cccc(C(=O)OCC(=O)N3CCOCC3)c2)cc1Cl | 3 | -2 | 7 | 0 | -9 | -7 | x | x
COc1cccc(Nc2nc3cc(C)ccc3cc2C)c1 | 6 | -1 | -2 | 0 | 10 | -1 | x | x
COc1cc2cc(NC(C)=O)cc(NCc3ccccc3)c2cc1OC | -1 | -2 | 17 | 1 | -6 | 21* | 19 | -2
CCc1cc2ccc(OC)cc2nc1SCC(=O)NNC(C)=O | 2 | -4 | -5 | 2 | -3 | 5 | x | x
